Drawing on ChEMBL document CHEMBL4354843, “Structure-Based Design of a Potent and Selective Covalent Inhibitor for SRC Kinase That Targets a P-Loop Cysteine” (J Med Chem, 2020), this text covers Activity for 1 compound.

Structures are written as SMILES.

Assay [1] addresses Activin receptor type-2B (Homo sapiens) (UniProt Q13705). As to the kind of experiment: Binding affinity to wild-type human ACVR2B (H169 to D504 residues) expressed in bacterial expression system assessed as residual binding level at 1 uM by Kinomescan method relative to control. An outline of the steps: (§1)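 Active-site-directed KinomeScan competition binding panel covering 468 kinases, compound tested at 1 μM. Each readout is the kinase signal remaining with compound, expressed as a percentage of the DMSO control. […]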

The target of assay [2] is Serine/threonine-protein kinase B-raf (Homo sapiens) (UniProt P15056). Put plainly: Binding affinity to wild-type human partial length BRAF (S429 to E741 residues) expressed in mammalian expression system assessed as residual binding level at 1 uM by Kinomescan method relative to control.
The target in assay [3] is Calcium/calmodulin-dependent protein kinase kinase 1 (Homo sapiens) (UniProt Q8N5S9). As to the kind of experiment: Binding affinity to wild-type human partial length CAMKK1 (R65 to E414 residues) expressed in bacterial expression system assessed as residual binding level at 1 uM by Kinomescan method relative to control.
The target of assay [4] is Mitogen-activated protein kinase 4 (Homo sapiens) (UniProt P31152). Put plainly: Binding affinity to wild-type human partial length ERK4 (M1 to L365 residues) expressed in bacterial expression system assessed as residual binding level at 1 uM by Kinomescan method relative to control.
Assay [5] addresses Mitogen-activated protein kinase kinase kinase kinase 1 (Homo sapiens) (UniProt Q92918). As to the kind of experiment: Binding affinity to wild-type human full length HPK1 (M1 to R799 residues) expressed in bacterial expression system assessed as residual binding level at 1 uM by Kinomescan method relative to control. In outline: as §1
The target in assay [6] is Tyrosine-protein kinase JAK1 (Homo sapiens) (UniProt P23458). Put plainly: Binding affinity to wild-type human partial length JAK1 JH2 pseudokinase domain (R537 to D855 residues) expressed in mammalian expression system assessed as residual binding level at 1 uM by Kinomescan method relative to control.
The target of assay [7] is Tyrosine-protein kinase Lyn (Homo sapiens) (UniProt P07948). As to the kind of experiment: Binding affinity to wild-type human partial length LYN (C219 to Q511 residues) expressed in bacterial expression system assessed as residual binding level at 1 uM by Kinomescan method relative to control. In outline:
(§2)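 Active-site-directed competition binding panel of 468 kinases (KinomeScan), compound at 1 μM. The read-out is kinase remaining bound, given as a percentage of the DMSO control. […]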

The target in assay [8] is Myosin-IIIb (Homo sapiens) (UniProt Q8WXR4). Put plainly: Binding affinity to wild-type human partial length MYO3B (M1 to D357 residues) expressed in bacterial expression system assessed as residual binding level at 1 uM by Kinomescan method relative to control.
For assay [9], the target named is Serine/threonine-protein kinase Nek11 (Homo sapiens) (UniProt Q8NG66). Put plainly: Binding affinity to wild-type human partial length NEK11 (M1 to E313 residues) expressed in mammalian expression system assessed as residual binding level at 1 uM by Kinomescan method relative to control. An outline of the steps:
as §2

The target in assay [10] is Mitogen-activated protein kinase 11 (Homo sapiens) (UniProt Q15759). As to the kind of experiment: Binding affinity to wild-type human full length p38-beta (M1 to Q364 residues) expressed in bacterial expression system assessed as residual binding level at 1 uM by Kinomescan method relative to control. An outline of the steps:
(§3)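 KinomeScan, an active site-directed competition binding panel of 468 kinases. The test compound was at 1 μM. The readout is remaining kinase binding as a percentage of the DMSO control. Scores above 35% were treated as weak binding and not listed.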

Assay [11] has as its system Phosphatidylinositol 4,5-bisphosphate 3-kinase catalytic subunit alpha isoform (Homo sapiens), P42336 [C420R]. Put plainly: Binding affinity to human partial length PIK3CA C420R mutant (R108 to N1068 residues) expressed in mammalian expression system assessed as residual binding level at 1 uM by Kinomescan method relative to control. An outline of the steps:
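KinomeScan active site-directed competition binding panel (468 kinases), compound tested at 1 μM. Result expressed as remaining kinase signal versus DMSO control (percent of control).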

Assay [12] addresses Phosphatidylinositol 4-phosphate 5-kinase type-1 alpha (Homo sapiens) (UniProt Q99755). As to the kind of experiment: Binding affinity to wild-type human full length PIP5K1A (M1 to H562 residues) expressed in bacterial expression system assessed as residual binding level at 1 uM by Kinomescan method relative to control. In outline:
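Active-site-directed competition binding panel (KinomeScan) covering 468 kinases. Test agent was screened at 1 μM. The read-out is the remaining kinase signal expressed relative to a DMSO control. Scores above 35%, taken as weak binding, were not reported.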

Assay [13] addresses Dual serine/threonine and tyrosine protein kinase (Homo sapiens) (UniProt Q6XUX3). Put plainly: Binding affinity to wild-type human full length RIPK5 (M1 to T929 residues) expressed in mammalian expression system assessed as residual binding level at 1 uM by Kinomescan method relative to control. In outline: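 Active-site-directed competition binding screen across a 468-kinase panel, run with the test compound at 1 μM. The read-out is the kinase signal remaining relative to a DMSO control, reported as a percentage. […]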

Assay [14] has as its target Proto-oncogene tyrosine-protein kinase ROS (Homo sapiens) (UniProt P08922). As to the kind of experiment: Binding affinity to wild-type human partial length ROS1 (A1921 to N2240 residues) expressed in bacterial expression system assessed as residual binding level at 1 uM by Kinomescan method relative to control.
Assay [15] has as its target Serine/threonine-protein kinase SIK2 (Homo sapiens) (UniProt Q9H0K1). Put plainly: Binding affinity to wild-type human full length SIK2 (M1 to N926 residues) expressed in bacterial expression system assessed as residual binding level at 1 uM by Kinomescan method relative to control. In outline:
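Active site-directed binding assay (KinomeScan) run across a 468-kinase panel, with the test compound at 1 μM. The read-out is the remaining kinase signal in the presence of compound, expressed as a percentage of the DMSO control. Scores above 35% were taken as weak binding and were not reported.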

Assay [16] addresses Serine/threonine-protein kinase 36 (Homo sapiens) (UniProt Q9NRP7). Put plainly: Binding affinity to wild-type human partial length STK36 (M1 to T271 residues) expressed in bacterial expression system assessed as residual binding level at 1 uM by Kinomescan method relative to control. An outline of the steps: (§4)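 Active site-directed competition binding panel (KinomeScan, 468 kinases). Test compound at 1 μM. Read-out is kinase binding remaining versus DMSO control, expressed as percent of control. Scores above 35% are treated as weak binding.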

Assay [17] concerns the target Testis-specific serine/threonine-protein kinase 1 (Homo sapiens) (UniProt Q9BXA7). Put plainly: Binding affinity to wild-type human full length TSSK1B (M1 to Q367 residues) expressed in bacterial expression system assessed as residual binding level at 1 uM by Kinomescan method relative to control. In outline:
as §3

Assay [18] addresses Mitogen-activated protein kinase kinase kinase 20 (Homo sapiens) (UniProt Q9NYL2). Put plainly: Binding affinity to wild-type human partial length ZAK (M1 to L331 residues) expressed in bacterial expression system assessed as residual binding level at 1 uM by Kinomescan method relative to control. An outline of the steps: as §4

Mitogen-activated protein kinase kinase kinase 20 (Homo sapiens), sequence (Q9NYL2 2-800 limits assumed): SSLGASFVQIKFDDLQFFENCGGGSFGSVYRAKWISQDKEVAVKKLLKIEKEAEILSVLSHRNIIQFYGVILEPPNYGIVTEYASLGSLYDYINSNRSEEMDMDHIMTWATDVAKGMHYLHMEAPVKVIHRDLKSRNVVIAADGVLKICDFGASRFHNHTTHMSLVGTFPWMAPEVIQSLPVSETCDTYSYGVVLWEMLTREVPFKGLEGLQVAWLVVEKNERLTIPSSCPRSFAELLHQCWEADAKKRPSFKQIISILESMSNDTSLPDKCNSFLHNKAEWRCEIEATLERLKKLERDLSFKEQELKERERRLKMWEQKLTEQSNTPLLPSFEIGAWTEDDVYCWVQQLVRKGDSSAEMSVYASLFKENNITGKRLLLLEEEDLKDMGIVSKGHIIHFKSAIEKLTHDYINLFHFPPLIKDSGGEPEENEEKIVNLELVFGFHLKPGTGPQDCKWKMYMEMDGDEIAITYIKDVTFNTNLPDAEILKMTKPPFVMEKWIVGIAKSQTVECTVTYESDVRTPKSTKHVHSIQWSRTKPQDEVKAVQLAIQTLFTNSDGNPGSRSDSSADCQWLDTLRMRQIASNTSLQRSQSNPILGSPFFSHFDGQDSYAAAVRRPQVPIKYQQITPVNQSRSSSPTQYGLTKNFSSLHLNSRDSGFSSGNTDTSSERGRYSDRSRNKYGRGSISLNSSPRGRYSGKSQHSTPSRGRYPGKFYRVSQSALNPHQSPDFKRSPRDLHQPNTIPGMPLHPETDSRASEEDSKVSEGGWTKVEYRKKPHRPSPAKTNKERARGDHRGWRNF
Serine/threonine-protein kinase B-raf (Homo sapiens), sequence (P15056 whole entry, the tested form may be a part): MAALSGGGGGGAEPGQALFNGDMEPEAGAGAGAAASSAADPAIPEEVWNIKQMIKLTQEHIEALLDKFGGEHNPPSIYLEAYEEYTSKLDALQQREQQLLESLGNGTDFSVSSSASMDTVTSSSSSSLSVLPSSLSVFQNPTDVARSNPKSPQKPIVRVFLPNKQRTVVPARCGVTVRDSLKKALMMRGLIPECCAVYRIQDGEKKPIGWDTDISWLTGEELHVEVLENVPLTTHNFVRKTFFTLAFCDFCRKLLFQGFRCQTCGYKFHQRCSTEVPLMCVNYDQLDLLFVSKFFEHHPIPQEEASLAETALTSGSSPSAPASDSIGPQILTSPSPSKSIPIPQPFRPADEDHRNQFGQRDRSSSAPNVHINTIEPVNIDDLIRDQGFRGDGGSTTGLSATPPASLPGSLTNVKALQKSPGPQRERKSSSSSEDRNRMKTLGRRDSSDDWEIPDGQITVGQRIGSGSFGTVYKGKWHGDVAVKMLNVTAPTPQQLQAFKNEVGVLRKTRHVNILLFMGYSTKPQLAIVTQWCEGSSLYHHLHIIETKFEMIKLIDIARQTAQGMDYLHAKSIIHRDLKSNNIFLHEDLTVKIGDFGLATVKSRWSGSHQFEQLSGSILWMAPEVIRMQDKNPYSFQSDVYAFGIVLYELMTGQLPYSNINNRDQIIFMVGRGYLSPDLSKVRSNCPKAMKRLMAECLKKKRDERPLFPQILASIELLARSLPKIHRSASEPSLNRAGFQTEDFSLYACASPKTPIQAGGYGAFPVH
Myosin-IIIb (Homo sapiens), sequence (Q8WXR4 whole entry, the tested form may be a part): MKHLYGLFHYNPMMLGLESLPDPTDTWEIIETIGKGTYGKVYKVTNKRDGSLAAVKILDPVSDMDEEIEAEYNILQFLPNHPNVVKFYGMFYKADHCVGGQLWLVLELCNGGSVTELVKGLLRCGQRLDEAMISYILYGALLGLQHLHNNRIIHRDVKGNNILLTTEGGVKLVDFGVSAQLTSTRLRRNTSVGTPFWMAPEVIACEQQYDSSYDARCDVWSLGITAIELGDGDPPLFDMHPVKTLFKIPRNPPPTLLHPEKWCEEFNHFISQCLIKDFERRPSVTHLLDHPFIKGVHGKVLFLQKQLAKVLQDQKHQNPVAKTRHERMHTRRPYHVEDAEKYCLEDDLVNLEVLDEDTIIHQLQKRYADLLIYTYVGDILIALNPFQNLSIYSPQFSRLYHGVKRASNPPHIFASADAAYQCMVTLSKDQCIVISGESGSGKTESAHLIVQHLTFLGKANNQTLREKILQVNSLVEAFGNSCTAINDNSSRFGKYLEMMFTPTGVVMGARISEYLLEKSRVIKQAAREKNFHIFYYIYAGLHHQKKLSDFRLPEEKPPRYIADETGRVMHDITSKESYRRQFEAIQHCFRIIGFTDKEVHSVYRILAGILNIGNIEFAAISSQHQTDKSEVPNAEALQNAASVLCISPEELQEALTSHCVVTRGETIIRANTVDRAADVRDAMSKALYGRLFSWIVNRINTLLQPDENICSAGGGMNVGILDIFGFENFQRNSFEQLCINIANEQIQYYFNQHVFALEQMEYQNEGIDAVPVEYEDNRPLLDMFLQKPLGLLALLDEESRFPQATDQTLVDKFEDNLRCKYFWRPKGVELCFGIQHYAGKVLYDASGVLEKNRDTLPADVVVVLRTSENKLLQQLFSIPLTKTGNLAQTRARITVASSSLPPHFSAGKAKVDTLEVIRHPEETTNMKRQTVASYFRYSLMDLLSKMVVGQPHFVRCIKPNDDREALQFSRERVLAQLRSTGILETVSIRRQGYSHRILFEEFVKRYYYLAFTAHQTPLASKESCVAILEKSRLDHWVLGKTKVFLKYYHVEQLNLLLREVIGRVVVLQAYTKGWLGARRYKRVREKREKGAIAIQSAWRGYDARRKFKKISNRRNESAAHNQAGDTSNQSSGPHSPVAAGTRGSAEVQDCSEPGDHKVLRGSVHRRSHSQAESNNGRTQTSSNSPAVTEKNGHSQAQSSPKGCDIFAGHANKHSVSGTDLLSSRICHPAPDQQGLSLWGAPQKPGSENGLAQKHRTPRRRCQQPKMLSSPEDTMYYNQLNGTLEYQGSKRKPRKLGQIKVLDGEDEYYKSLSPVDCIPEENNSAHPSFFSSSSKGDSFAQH
Calcium/calmodulin-dependent protein kinase kinase 1 (Homo sapiens), sequence (Q8N5S9 whole entry, looked up, the tested form may be a part): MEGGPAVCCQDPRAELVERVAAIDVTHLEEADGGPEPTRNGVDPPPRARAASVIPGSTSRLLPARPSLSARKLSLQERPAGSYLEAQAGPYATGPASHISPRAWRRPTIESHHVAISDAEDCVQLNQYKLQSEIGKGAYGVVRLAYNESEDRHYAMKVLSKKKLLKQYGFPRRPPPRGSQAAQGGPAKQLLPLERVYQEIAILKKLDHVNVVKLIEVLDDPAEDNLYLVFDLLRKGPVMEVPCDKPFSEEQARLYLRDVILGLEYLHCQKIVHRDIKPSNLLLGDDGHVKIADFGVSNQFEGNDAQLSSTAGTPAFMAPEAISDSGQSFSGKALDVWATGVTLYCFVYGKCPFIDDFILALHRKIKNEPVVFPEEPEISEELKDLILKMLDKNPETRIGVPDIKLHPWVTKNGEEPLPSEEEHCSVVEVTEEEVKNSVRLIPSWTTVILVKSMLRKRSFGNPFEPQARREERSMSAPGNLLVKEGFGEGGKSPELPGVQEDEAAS
Tyrosine-protein kinase Lyn (Homo sapiens), sequence (P07948 2-512 limits assumed): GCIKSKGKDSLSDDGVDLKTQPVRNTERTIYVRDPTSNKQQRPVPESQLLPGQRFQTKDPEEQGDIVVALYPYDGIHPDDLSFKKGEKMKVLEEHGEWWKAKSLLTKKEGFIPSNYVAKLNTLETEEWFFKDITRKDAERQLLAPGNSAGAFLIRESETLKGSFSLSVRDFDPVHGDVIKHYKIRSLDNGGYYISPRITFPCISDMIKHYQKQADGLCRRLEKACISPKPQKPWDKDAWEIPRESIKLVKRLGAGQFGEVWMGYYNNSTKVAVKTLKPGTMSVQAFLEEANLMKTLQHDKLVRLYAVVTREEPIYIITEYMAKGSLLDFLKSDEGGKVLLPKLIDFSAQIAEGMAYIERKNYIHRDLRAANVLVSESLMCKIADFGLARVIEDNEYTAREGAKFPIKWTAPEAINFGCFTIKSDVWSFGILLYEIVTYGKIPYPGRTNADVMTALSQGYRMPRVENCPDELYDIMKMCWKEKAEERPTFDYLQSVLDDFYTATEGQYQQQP
Mitogen-activated protein kinase 11 (Homo sapiens), sequence (Q15759 whole entry, the tested form may be a part): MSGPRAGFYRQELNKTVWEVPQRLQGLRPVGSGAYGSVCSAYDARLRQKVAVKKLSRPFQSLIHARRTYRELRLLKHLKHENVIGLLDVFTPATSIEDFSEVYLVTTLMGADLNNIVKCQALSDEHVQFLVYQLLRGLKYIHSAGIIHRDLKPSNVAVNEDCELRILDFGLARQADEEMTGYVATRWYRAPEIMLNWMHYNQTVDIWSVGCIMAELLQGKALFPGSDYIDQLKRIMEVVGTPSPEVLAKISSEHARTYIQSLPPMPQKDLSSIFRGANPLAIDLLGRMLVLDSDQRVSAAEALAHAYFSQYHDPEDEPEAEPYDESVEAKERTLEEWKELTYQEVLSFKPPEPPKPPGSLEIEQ
Mitogen-activated protein kinase 4 (Homo sapiens), sequence (P31152 whole entry, the tested form may be a part): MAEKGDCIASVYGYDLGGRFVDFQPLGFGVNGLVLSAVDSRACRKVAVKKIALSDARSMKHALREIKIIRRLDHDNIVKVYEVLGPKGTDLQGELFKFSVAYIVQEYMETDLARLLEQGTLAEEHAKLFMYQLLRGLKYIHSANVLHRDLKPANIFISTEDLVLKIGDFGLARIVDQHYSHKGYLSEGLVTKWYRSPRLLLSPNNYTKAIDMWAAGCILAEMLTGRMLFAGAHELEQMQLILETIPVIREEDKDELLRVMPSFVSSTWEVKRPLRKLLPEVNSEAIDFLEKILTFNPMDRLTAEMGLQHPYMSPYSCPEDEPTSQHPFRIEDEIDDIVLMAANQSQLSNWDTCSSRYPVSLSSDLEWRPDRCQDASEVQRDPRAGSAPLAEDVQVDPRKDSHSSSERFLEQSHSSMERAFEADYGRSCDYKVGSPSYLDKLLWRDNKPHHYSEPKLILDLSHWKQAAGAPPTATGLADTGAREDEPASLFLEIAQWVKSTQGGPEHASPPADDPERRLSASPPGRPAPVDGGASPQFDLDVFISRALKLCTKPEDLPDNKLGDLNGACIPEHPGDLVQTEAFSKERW

As for `C=CC(=O)Nc1ccccc1Nc1nc(Nc2ccc(N3CCN(C)CC3)cc2)ncc1C(=O)Nc1c(C)cccc1Cl`, the Activity in assay [1], in [2], in [3], in assay [4], in assay [5] and in assay [6] was 100% throughout. In addition, the Activity in assay [7] turned out to be 2.8%; in assay [8] it was 91%; in assay [9], 72%; in [10], 98%; in [11], 100%; in assay [12], 100%. In addition, the Activity in [13] amounted to 100%; in [14] it was 100%; in assay [15], 67%; in [16], 47%; in [17], 86%; in assay [18] it was 98%.
